Test [1] has as its target Genome polyprotein (dengue virus type 2) (UniProt P12823). The experiment in a line: Inhibition of Dengue virus 2 NS2B/NS3 protease using Bz-Nle-Lys-Arg-Arg-AMC as substrate preincubated at 20 uM for 30 mins before substrate addition by fluorescence assay. The gist of the method:
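E. coli BL21-expressed DENV2 NS2B-NS3pro, 200 nM, with compound at 20 µM in 50 mM Tris-HCl pH 8.5, 10 mM NaCl, 20% glycerol, 1 mM CHAPS, 37 °C for 30 min. Bz-Nle-Lys-Arg-Arg-AMC added to start. Fluorescence read every 10 s for 5 min (ex 380/em 460 nm). Inhibition rate from maximum reaction rate with versus without compound. Aprotinin 1 µM as positive control.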

In test [2] the target is T1, Genome polyprotein (dengue virus type 2, UniProt P12823). Description: Inhibition of Dengue virus 2 NS2B/NS3 protease using Bz-Nle-Lys-Arg-Arg-AMC as substrate preincubated for 30 mins before substrate addition by fluorescence assay. The gist of the method: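 Purified DENV2 NS2B-NS3pro (200 nM; E. coli BL21) mixed with compound at eleven levels, 0.1 nM–200 µM, in pH 8.5 Tris-HCl buffer with 10 mM NaCl, 20% glycerol, 1 mM CHAPS. Preincubated 30 min at 37 °C, then Bz-Nle-Lys-Arg-Arg-AMC added. AMC fluorescence (380/460 nm) followed every 10 s over 5 min. IC50 from the concentration series.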

Test [3] deals with T1, Genome polyprotein. The experiment in a line: (§1) Binding affinity to Dengue virus 2 NS2B/NS3 protease by SPR assay. An outline of the steps:
(§2)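 DENV2 NS2B/NS3pro purified from E. coli BL21 and amine-coupled onto a CM5 chip in 10 mM sodium acetate, pH 3.95. Compounds serially diluted in HBS (0.01 M HEPES, 0.15 M NaCl, 3 mM EDTA, 0.005% P20, pH 7.4). Biacore 3000 SPR gave the equilibrium KD.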
For orientation: In SPR one partner is held on a chip, and binding of the other changes the refractive index at the surface.

Test [4] concerns the target Genome polyprotein (dengue virus type 2) (UniProt P12823). The test is described as §1. The gist of the method:
as §2

pIC50, pKd: −log10 of the molar value. Calls of active or inactive are those of the source. No cut-off for these calls is given here.

The results in this text go back to ChEMBL document CHEMBL3352392, “Identification of novel thiadiazoloacrylamide analogues as inhibitors of dengue-2 virus NS2B/NS3 protease” (Bioorg Med Chem, 2014).

A word on the inhibition: it is the change of the read-out against control, counted positive when it falls. Low readings indicate little suppression, high ones strong suppression. By pIC50 is commonly meant the IC50 on a negative log10 scale, so that one unit is a factor of ten. Read a high pIC50 as a low IC50. By pKd is commonly meant the Kd on a negative log10 scale, so that one unit is a factor of ten. A low value points to a high Kd.

The compound `N#C/C(=C\c1cn(Cc2ccccc2)c2ccccc12)C(=O)Nc1nnc(SCc2ccccc2)s1` registered an inhibition in test [1] of 79%. Further, the pIC50 in test [2] was 5.35. In test [3], the pKd was 5.44.
In test [1], `N=C1/C(=C/c2cn(Cc3ccccc3)c3ccccc23)C(=O)N=C2SC(SCc3ccccc3)=NN12` gave an inhibition of 72%. This compound gave a pIC50 in test [2] of 5.22.
For the compound `N#C/C(=C\c1cn(Cc2ccccc2)c2ccccc12)C(=O)Nc1nnc(SCc2ccc(Br)cc2)s1`, in test [1], the inhibition came to 65.8%.
Take `N#C/C(=C\c1cn(Cc2ccccc2F)c2ccccc12)C(=O)Nc1nnc(SCc2ccccc2)s1`: in test [1], the inhibition is 88.9%. In test [2], the pIC50 is 5.45.
`Cc1ccccc1CSc1nnc(NC(=O)/C(C#N)=C/c2cn(Cc3ccccc3)c3ccccc23)s1`: in test [1], the inhibition is 69.4%.
Consider `COc1ccc(CSc2nnc(NC(=O)/C(C#N)=C/c3cn(Cc4ccccc4)c4ccccc34)s2)cc1`, for which the inhibition in test [1] came out at 76.3%. In test [2], this compound gave a pIC50 of 5.46.
In test [1], `N#C/C(=C\c1cn(Cc2ccc(C(F)(F)F)cc2C(F)(F)F)c2ccccc12)C(=O)Nc1nnc(SCc2ccccc2)s1` yielded an inhibition of 54.1%.
In test [1], `N#C/C(=C\c1cn(Cc2ccccc2)c2ccccc12)C(=O)Nc1nnc(SCc2ccc(F)cc2)s1` showed an inhibition of 83.4%. This compound also had a pIC50 in test [2] of 5.43.
The compound `N#C/C(=C\c1cn(Cc2ccc(F)cc2)c2ccccc12)C(=O)Nc1nnc(SCc2ccccc2)s1` came in with an inhibition in test [1] of 86.5%. This compound gave a pIC50 in test [2] of 5.65. Moreover, in test [3], the pKd was 5.68.
In turn, `N#C/C(=C\c1cn(Cc2ccc(C(F)(F)F)cc2)c2ccccc12)C(=O)Nc1nnc(SCc2ccccc2)s1` yielded an inhibition in test [1] of 45.9%.
Take `N#C/C(=C\c1cn(Cc2ccccc2)c2ccccc12)C(=O)Nc1nnc(C(F)(F)F)s1`: in test [1], the inhibition was determined as 76%. For the same compound, the pIC50 in test [2] is 5.00. For the same compound, the pKd in test [3] was 5.03.
The compound `N#C/C(=C\c1cn(Cc2ccccc2)c2ccccc12)C(=O)Nc1nnc(SCc2ccccc2Cl)s1` gave an inhibition in test [1] of 63.5%.
In the case of `O=C(/C=C/c1cn(Cc2ccccc2)c2ccccc12)Nc1nnc(C(F)(F)F)s1`, the outcome in test [4] was inactive.
For the compound `N#C/C(=C\c1cn(Cc2ccccc2)c2ccccc12)C(=O)Nc1nnc(SCc2cccc3ccccc23)s1`, the inhibition in test [1] amounted to 50%.
For the compound `N#C/C(=C\c1cn(Cc2ccccc2)c2ccccc12)C(=O)Nc1nnc(SCc2ccc(Cl)cc2)s1`, the inhibition in test [1] was determined as 63.4%.
`N#C/C(=C\c1cn(Cc2ccccc2C#N)c2ccccc12)C(=O)Nc1nnc(SCc2ccccc2)s1`: the inhibition in test [1] amounted to 85.8%. This compound showed a pIC50 in test [2] of 5.54.
